Data taken from ChEMBL document CHEMBL2384997, “2-(1H-Pyrazol-4-yl)acetic acids as CRTh2 antagonists” (Bioorg Med Chem Lett, 2013).
Values after ≈ are worked out from the molar mass of the structure shown.

Columns and labels:
[1] = biological target: T1, Prostaglandin D2 receptor 2 (Homo sapiens, UniProt Q9Y5Y4); assay: Antagonist activity at CRTh2 receptor (unknown origin) overexpressed in CHOK1 cell membranes assessed as inhibition of [35S]-GTPgammaS binding preincubated for 1 hr followed by 50 nM PGD2 and 0.1 nM [35S]-GTPgammaS addition measured after 2 hrs by liquid scintillation counting analysis; format: functional, CHO-K1
T1 sequence (Q9Y5Y4 whole entry): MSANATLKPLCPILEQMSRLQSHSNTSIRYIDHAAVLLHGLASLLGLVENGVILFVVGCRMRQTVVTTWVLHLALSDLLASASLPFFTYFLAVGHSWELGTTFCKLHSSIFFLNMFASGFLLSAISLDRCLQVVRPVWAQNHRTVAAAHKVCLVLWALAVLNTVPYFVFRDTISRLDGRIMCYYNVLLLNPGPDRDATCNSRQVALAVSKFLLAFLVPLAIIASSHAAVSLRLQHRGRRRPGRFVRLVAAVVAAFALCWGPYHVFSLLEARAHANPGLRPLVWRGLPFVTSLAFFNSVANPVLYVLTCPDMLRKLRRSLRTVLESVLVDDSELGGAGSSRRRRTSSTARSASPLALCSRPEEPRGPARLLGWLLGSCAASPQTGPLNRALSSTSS

[2] = biological target: T2, Prostaglandin D2 receptor (Homo sapiens) (UniProt Q13258); assay: Inhibition of DP1 receptor (unknown origin) at 10 uM relative to control
T2 sequence (whole entry): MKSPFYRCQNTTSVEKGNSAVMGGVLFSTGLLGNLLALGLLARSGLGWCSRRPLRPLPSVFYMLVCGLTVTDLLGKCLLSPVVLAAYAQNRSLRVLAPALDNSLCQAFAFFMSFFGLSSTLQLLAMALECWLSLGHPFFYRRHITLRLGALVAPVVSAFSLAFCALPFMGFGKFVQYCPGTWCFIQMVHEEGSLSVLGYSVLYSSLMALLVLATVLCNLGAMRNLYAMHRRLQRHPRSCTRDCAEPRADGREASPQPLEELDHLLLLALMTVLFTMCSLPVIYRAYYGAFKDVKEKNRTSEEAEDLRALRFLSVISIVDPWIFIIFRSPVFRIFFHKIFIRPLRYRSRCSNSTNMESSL

[3] = biological target: T3, Prostaglandin D2 receptor 2 (Homo sapiens) (UniProt Q9Y5Y4); conditions: CHO-K1
T3 sequence (whole entry): T1 sequence (Q9Y5Y4 whole entry)

[4] = biological target: T4, Thromboxane A2 receptor (Homo sapiens) (UniProt P21731); assay: Inhibition of thromboxane A2 receptor (unknown origin) at 10 uM relative to control
T4 sequence (whole entry): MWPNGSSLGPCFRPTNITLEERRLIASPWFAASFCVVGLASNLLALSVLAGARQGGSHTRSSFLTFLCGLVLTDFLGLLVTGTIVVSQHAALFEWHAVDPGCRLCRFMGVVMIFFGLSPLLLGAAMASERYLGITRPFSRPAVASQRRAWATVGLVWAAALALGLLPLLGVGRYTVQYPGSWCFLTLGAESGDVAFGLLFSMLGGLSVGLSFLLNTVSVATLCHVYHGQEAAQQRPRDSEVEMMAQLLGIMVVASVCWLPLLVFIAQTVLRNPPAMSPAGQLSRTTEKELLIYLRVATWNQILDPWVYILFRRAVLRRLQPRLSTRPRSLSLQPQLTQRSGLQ

[5] = Solubility of the compound at pH 7.4; format: physicochemical; conditions: buffer
[6] = Oral bioavailability in rat at 1 mg/kg; format: ADME, organism-based; conditions: in vivo
[7] = Solubility of the compound at pH 1; format: physicochemical; conditions: buffer
[8] = biological target: T3, Prostaglandin D2 receptor 2 (Homo sapiens); assay: Ratio of IC50 for CRTh2 receptor in human whole blood assessed as inhibition of PGD2-induced eosinophil shape change to IC50 for CRTh2 receptor (unknown origin) overexpressed in CHOK1 cells assessed as inhibition of [35S]-GTPgammaS binding; format: functional, cell-based; conditions: CHO-K1
[9] = Volume of distribution at steady state in rat at 0.5 mg/kg, iv; format: ADME, organism-based; design: dose 0.5 mg/kg, route intravenous; conditions: in vivo, read-out: Vdss
[10] = Half life in rat at 0.5 mg/kg, iv; format: ADME, organism-based; design: dose 0.5 mg/kg, route intravenous; conditions: in vivo
[11] = Dissociation constant, pKa of the compound by potentiometric method; format: physicochemical
Procedure, shortened: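 pKa determined potentiometrically.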

[12] = Apparent permeability from apical to basolateral side in human Caco2 cells; format: ADME, cell-based; conditions: Caco-2
[13] = Clearance in rat at 0.5 mg/kg, iv; format: ADME, organism-based; design: dose 0.5 mg/kg, route intravenous; conditions: in vivo
[14] = Apparent permeability from basolateral to apical side in human Caco2 cells; format: ADME, cell-based; conditions: Caco-2
[15] = Lipophilicity , log D of the compound at pH 7.4 by shake-flask method; format: physicochemical; conditions: buffer
Procedure, shortened: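 logD at pH 7.4 by shake-flask.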

[16] = AUC ( 0 to 24 hrs) in rat at 0.5 mg/kg, iv; format: ADME, organism-based; design: time < 24 hr, dose 0.5 mg/kg, route intravenous; conditions: plasma
[17] = biological target: T1, Prostaglandin D2 receptor 2; assay: Antagonist activity at CRTh2 receptor overexpressed in CHOK1 cell membranes assessed as inhibition of [35S]-GTPgammaS binding in presence of 1% human serum albumin
[18] = Terminal half life in rat at 1 mg/kg, iv; format: ADME, organism-based; design: dose 1 mg/kg, route intravenous; conditions: in vivo, read-out: beta t1/2 (converted)
[19] = Oral bioavailability in rat at 10 mg/kg; format: ADME, organism-based; conditions: in vivo
[20] = AUC ( 0 to 24 hrs) in rat at 1 mg/kg, iv; format: ADME, organism-based; design: time < 24 hr, dose 1 mg/kg, route intravenous; conditions: plasma
[21] = Volume of distribution at steady state in rat at 1 mg/kg, iv; format: ADME, organism-based; design: dose 1 mg/kg, route intravenous; conditions: in vivo, read-out: Vdss
[22] = Plasma protein binding in rat by rapid equilibrium dialysis method; format: ADME, cell-free; conditions: read-out: PPB (converted)
[23] = Clearance in rat at 1 mg/kg, iv; format: ADME, organism-based; design: dose 1 mg/kg, route intravenous; conditions: in vivo
[24] = Plasma protein binding in human by rapid equilibrium dialysis method; format: ADME, cell-free; conditions: read-out: PPB
Procedure, shortened: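 Protein binding by equilibrium dialysis; human plasma diluted to 10%.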

## Cc1c(CC(=O)O)c(-c2ccccc2)nn1Cc1ccccc1C(=O)c1ccccc1
[1]; read-out: IC50
  IC50: 1400 nM

## Cc1c(Cc2ccccc2S(=O)(=O)c2ccccc2)c2cc(F)ccc2n1CC(=O)O
[1]; read-out: IC50
  IC50: 16 nM

## Cc1nn(Cc2ccccc2S(=O)(=O)c2ccccc2)c(C)c1CC(=O)O
[2]
  inhibition: < 40%
[1]; read-out: IC50
  IC50: 81 nM
[3]
  T1/2: 2 min
[4]
  inhibition: < 40%

## Cc1c(CC(=O)O)c(=O)[nH]n1Cc1ccccc1S(=O)(=O)c1ccccc1
[2]
  inhibition: < 40%
[4]
  inhibition: < 40%

## Cc1c(CC(=O)O)c(-c2ccccc2)nn1Cc1ccccc1CS(=O)(=O)c1ccccc1
[1]; read-out: IC50
  IC50: 490 nM

## Cc1c(CC(=O)O)c(-c2ccccc2)nn1C(c1ccc(F)cc1)c1ccc(S(C)(=O)=O)cc1 (stereo not drawn)
[1]; read-out: IC50
  IC50: 5000 nM

## Cc1c(CC(=O)O)c(-c2ccccc2)nn1Cc1ccccc1-c1ccccc1
[1]; read-out: IC50
  IC50: 5000 nM

## COc1ccc(S(=O)(=O)c2ccc(F)cc2)c(Cn2nc(-c3ccccc3)c(CC(=O)O)c2C)c1
[1]; read-out: IC50
  IC50: 36 nM

## Cc1c(CC(=O)O)c(-c2ccccc2)nn1S(=O)(=O)c1ccc(Cl)c(Cl)c1
[1]; read-out: IC50
  IC50: 1600 nM

## Cc1nn(Cc2ccc(S(C)(=O)=O)cc2)c(C)c1CC(=O)O
[1]; read-out: IC50
  IC50: 5000 nM

## Cc1nn(-c2cccc(NC(=O)[C@H]3C[C@@H]3c3ccccc3)c2)c(C)c1CC(=O)O
[5]
  solubility: 800 µg/mL (≈ 2050 µM)
[6]
  bioavailability: 12%
[7]
  solubility: 500 µg/mL (≈ 1280 µM)
[8]
  Ratio IC50: 10
[9]
  Vd: 0.14 L/kg
[10]
  half-life: 78 min
[11]
  pKa: 4.2
[1]; read-out: IC50
  IC50: 230 nM
[12]
  Papp A→B: 3 ×10⁻⁶ cm/s
[13]
  clearance: 2.5 mL/min/kg
[14]
  Papp B→A: 6 ×10⁻⁶ cm/s
[15]
  logD: 0.9
[16]
  AUC(0-t) at 24 h: 3360 ng·h/mL

## Cc1c(CC(=O)O)c(-c2ccncc2)nn1Cc1ccccc1S(=O)(=O)c1ccccc1
[17]
  IC50: 66 nM
[1]; read-out: IC50
  IC50: 4 nM

## Cc1c(CC(=O)O)c(-c2ccncc2)nn1C(c1ccc(F)cc1)c1ccc(F)cc1
[2]
  inhibition: < 40%
[1]; read-out: IC50
  IC50: 46 nM
[3]
  T1/2: 30 min
[4]
  inhibition: < 40%

## Cc1c(CC(=O)O)c(-c2ccccc2)nn1Cc1ccccc1S(=O)(=O)N(C)C
[1]; read-out: IC50
  IC50: 850 nM

## Cc1c(CC(=O)O)c(-c2ccccc2)nn1-c1ccnc2ccccc12
[1]; read-out: IC50
  IC50: 5000 nM

## Cc1c(CC(=O)O)c(-c2ccccc2)nn1C(c1ccc(F)cc1)c1ccc(F)cc1
[1]; read-out: IC50
  IC50: 1100 nM

## COc1c(CC(=O)O)c(C)nn1-c1cccc(NC(=O)[C@H]2C[C@@H]2c2ccccc2)c1
[1]; read-out: IC50
  IC50: 1600 nM

## Cc1c(CC(=O)O)c(-c2ccncc2)nn1Cc1ccc(F)cc1
[1]; read-out: IC50
  IC50: 1900 nM

## Cc1c(CC(=O)O)c(-c2ccccc2)nn1Cc1ccccc1S(=O)(=O)N1CCOCC1
[2]
  inhibition: < 40%
[1]; read-out: IC50
  IC50: 89 nM
[4]
  inhibition: < 40%

## Cc1c(CC(=O)O)c(-c2ccccc2)nn1Cc1ccccc1Cc1ccccc1
[2]
  inhibition: < 40%
[1]; read-out: IC50
  IC50: 100 nM
[4]
  inhibition: < 40%

## Cc1nn(Cc2ccc3ccccc3n2)c(C)c1CC(=O)O
[1]; read-out: IC50
  IC50: > 5000 nM

## Cc1c(CC(=O)O)c(-c2ccccc2)nn1C(C)c1ccccc1S(=O)(=O)c1ccccc1 (stereo not drawn)
[1]; read-out: IC50
  IC50: 2900 nM

## O=C(O)Cc1cn(C(c2ccc(F)cc2)c2ccc(F)cc2)nc1-c1ccncc1
[1]; read-out: IC50
  IC50: 290 nM

## Cc1c(CC(=O)O)c(-c2ccccc2)nn1CC1CCCN1S(=O)(=O)c1ccccc1 (stereo not drawn)
[1]; cho-k1
  IC50: Not Active

## Cc1c(CC(=O)O)c(-c2ccccc2)nn1Cc1ccc2ccccc2n1
[1]; read-out: IC50
  IC50: 870 nM

## Cc1c(CC(=O)O)c(-c2ccccc2)nn1Cc1ccccc1Oc1ccccc1
[2]
  inhibition: < 40%
[1]; read-out: IC50
  IC50: 2000 nM
[4]
  inhibition: < 40%

## Cc1c(CC(=O)O)c(-c2ccnc(F)c2)nn1C(c1ccc(F)cc1)c1ccc(F)cc1
[1]; read-out: IC50
  IC50: 310 nM

## Cc1c(CC(=O)O)c(-c2ccc(O)nc2)nn1C(c1ccc(F)cc1)c1ccc(F)cc1
[1]; cho-k1
  IC50: Not Active

## Cc1c(CC(=O)O)c(-c2ccccc2)nn1Cc1ccc(F)cc1S(=O)(=O)N1CCNCC1
[1]; read-out: IC50
  IC50: 5000 nM

## Cc1c(CC(=O)O)c(-c2ccccc2)nn1Cc1ccccc1S(=O)(=O)c1ccccc1
[5]
  solubility: 950 µg/mL (≈ 2130 µM)
[7]
  solubility: 3 µg/mL (≈ 6.72 µM)
[18]
  half-life: 288 min
[2]
  inhibition: < 40%
[19]
  bioavailability: 73%
[20]
  AUC(0-t) at 24 h: 1960 ng·h/mL
[11]
  pKa: 4.2
[21]
  Vd: 1.6 L/kg
[22]
  fraction unbound: 0.012
[1]; read-out: IC50
  IC50: 7 nM
[12]
  Papp A→B: 13 ×10⁻⁶ cm/s
[23]
  clearance: 8.5 mL/min/kg
[14]
  Papp B→A: 17 ×10⁻⁶ cm/s
[15]
  logD: 0.7
[3]
  T1/2: 12 min
[24]
  fraction unbound: < 0.001
[4]
  inhibition: < 40%

## Cc1c(CC(=O)O)c(-c2ccccc2)nn1Cc1ccc(S(C)(=O)=O)cc1
[1]; cho-k1
  IC50: Not Active
